Published values collected from several papers.

With `Cc1cc2sc(N)nc2c2cccnc12` the concentration was 32.7 ng/mL (female BALB/c mouse, plasma; intraperitoneal, 30 mg/kg, 24 h, single dose).
The concentration of `CCOC(=O)CN(C(=O)c1ccn2ncc(-c3ccc(C(=O)NC)cc3)c2c1)c1ccc(Cl)cc1` is reported as 150 nM (female C57BL/6 mouse, plasma; oral, 10 mg/kg, 4 h).
The logP of `CCN1CCN(C(=O)c2ccc(-n3nc(-c4cccnc4)c4c3-c3sc(NC(C)=O)nc3CC4)cc2)CC1` is reported as 3.16.
The half-life of `CCN1CCN(Cc2ccc(NC(=O)c3ccc(C)c(NC(=O)c4cncc(-c5cccs5)c4)c3)cc2C(F)(F)F)CC1` is reported as 2.52 h (mouse, plasma; intraperitoneal, 20 mg/kg, single dose).
`CN(C(=O)c1ccn2ncc(-c3ccc(C(N)=O)cc3)c2c1)c1ccc(C#N)cn1` gave a concentration of 519 nM (female C57BL/6 mouse, plasma; oral, 10 mg/kg, 4 h).
`O=C1NC(=O)/C(=C/c2ccc3ncnc(N4CCCCC4)c3n2)S1` has a logP of 2.33.
The hepatocyte CLint of `CCOc1ccc2ccc(=O)oc2c1` is reported as > 46.2 µL/min/10⁶ cells (metabolic stability; male beagle dog, hepatocytes; 1 µM).
With `CNC(=O)c1ccc(-c2cnn3ccc(C(=O)N(C[C@H]4CCC(=O)O4)c4ccc(OC(F)(F)F)cc4)cc23)cc1` the concentration was 31.4 nM (female C57BL/6 mouse, plasma; oral, 10 mg/kg, 1 h).
`CN(C)CC#Cc1ccc2[nH]c3c(c2c1)-c1nc(N)ncc1CCC3` has a concentration of 697 ng/mL (male CD-1 mouse, plasma; intraperitoneal, 30 mg/kg, 1 h, single dose).
`O=c1ccc2ccc(O)cc2o1` gave a scaled CLint of 1720 mL/min/kg (metabolic stability; dog, liver microsomes).
With `CCOC(=O)c1cc(Cl)cc(NC(=O)c2sc(Cl)cc2S(=O)(=O)N(C)c2ccc(OCC)c(OC)c2)c1` the concentration was 6.45 ng/g (male C57BL/6 mouse, brain; intraperitoneal, 10 mg/kg, 1 h).
The logP of `O=C1NC(=O)/C(=C/c2ccc3ncnc(N4CCC(F)(F)CC4)c3n2)S1` is reported as 2.51.
For `COc1cc(N2CCC(N3CCN(C)CC3)CC2)ccc1Nc1ncc(Cl)c(Nc2ccccc2P(C)(C)=O)n1`, the logP was 2.69.
